Measurements: ChEMBL document CHEMBL5055621, “Synthesis and Characterization of the Novel Rodent-Active and CNS-Penetrant P2X7 Receptor Antagonist Lu AF27139” (J Med Chem, 2021)

What was measured:
THP-1 = assay: Antiinflammatory activity against human THP-1 cells assessed as reduction in LPS and BzATP-induced IL-1beta release measured after 50 mins by microplate reader; format: functional, cell-based; conditions: THP-1, 50 min
Method in brief: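 THP-1 cells were differentiated with IFN-γ 10 ng/mL for 48 h and primed with LPS (100 ng/mL final) for 3.5 h at 10k cells/well. Compound was added for 20 min, then BzATP (1 mM final) for 30 min at 37 °C. Supernatant IL-1β was read by human AlphaLISA.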

Cytochrome P450 2C8 [1] = target: T1, Cytochrome P450 2C8 (Homo sapiens, UniProt P10632); assay: Inhibition of CYP2C8 (unknown origin) upto 25 uM; format: ADME
T1 sequence (P10632 whole entry): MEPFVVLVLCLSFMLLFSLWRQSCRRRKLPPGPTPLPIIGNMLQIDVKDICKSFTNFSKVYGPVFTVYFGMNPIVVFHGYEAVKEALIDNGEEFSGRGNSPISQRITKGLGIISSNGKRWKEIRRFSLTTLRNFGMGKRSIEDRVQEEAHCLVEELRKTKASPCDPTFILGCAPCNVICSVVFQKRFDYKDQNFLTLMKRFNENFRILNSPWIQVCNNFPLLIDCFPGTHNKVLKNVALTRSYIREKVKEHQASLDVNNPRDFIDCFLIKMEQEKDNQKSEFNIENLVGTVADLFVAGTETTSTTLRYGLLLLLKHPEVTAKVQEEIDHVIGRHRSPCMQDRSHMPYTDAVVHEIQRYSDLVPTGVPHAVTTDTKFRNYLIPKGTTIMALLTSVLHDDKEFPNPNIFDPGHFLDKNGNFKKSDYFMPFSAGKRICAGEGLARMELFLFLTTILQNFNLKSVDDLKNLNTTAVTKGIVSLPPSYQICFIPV

in vitro = conditions: rat, liver microsomes
hERG (KCNH2) = hERG (KCNH2) (Homo sapiens, UniProt Q12809); assay: Inhibition of human ERG at 30 uM
hERG (KCNH2), sequence (Q12809 whole entry): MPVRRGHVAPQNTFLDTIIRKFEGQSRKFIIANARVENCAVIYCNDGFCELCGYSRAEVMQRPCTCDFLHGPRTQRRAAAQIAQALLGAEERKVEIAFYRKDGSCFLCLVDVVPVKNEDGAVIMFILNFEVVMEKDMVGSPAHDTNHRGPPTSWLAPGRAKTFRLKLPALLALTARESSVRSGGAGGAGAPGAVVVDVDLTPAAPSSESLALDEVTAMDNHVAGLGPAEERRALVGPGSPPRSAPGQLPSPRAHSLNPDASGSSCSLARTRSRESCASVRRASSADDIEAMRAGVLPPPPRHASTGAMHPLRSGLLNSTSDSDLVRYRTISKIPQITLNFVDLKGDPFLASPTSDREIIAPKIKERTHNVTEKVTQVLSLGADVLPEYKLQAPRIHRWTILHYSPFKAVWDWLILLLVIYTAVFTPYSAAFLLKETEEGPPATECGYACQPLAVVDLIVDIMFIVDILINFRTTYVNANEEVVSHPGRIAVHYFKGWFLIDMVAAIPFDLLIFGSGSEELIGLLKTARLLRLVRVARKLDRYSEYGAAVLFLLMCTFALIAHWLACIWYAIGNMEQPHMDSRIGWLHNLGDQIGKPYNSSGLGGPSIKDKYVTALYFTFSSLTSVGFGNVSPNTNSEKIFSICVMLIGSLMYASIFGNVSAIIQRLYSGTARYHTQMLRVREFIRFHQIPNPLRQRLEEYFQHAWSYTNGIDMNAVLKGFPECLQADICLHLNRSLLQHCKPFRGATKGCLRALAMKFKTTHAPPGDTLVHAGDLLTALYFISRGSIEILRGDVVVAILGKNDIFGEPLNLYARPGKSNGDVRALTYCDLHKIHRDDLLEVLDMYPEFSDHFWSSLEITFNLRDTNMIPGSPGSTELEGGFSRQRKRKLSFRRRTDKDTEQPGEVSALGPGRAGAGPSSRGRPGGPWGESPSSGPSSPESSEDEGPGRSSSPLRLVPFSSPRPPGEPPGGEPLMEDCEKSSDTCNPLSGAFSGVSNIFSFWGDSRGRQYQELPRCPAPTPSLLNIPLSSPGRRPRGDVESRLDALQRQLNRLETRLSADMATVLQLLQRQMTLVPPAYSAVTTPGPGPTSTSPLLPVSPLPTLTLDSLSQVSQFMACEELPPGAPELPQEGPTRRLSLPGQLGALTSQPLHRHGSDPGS
Method in brief: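 hERG channel inhibition was measured at 30 μM.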

Cytochrome P450 2C8 [2] = target: T1, Cytochrome P450 2C8; assay: Time dependent inhibition of CYP2C8 (unknown origin) upto 25 uM; format: ADME
Cytochrome P450 3A4 = Cytochrome P450 3A4 (Homo sapiens, UniProt P08684); assay: Inhibition of CYP3A4 (unknown origin) upto 25 uM; format: ADME
Cytochrome P450 3A4, sequence (P08684 whole entry): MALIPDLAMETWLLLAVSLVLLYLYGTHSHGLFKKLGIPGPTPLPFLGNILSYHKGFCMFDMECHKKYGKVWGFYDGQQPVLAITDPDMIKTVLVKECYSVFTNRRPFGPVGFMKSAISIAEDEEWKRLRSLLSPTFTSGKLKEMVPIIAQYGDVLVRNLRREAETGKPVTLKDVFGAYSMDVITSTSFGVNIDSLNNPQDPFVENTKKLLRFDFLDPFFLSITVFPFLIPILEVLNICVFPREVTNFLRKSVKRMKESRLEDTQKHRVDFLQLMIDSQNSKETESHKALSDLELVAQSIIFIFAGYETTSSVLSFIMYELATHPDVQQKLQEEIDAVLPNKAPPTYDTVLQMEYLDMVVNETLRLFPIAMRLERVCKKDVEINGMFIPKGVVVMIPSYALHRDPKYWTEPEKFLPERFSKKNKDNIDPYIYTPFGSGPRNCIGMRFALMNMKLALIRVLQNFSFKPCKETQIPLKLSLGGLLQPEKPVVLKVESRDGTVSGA

[3] = Efflux ratio of permeability across basolateral to apical side over apical to basolateral side in MDCK2-MDR1 cells; format: ADME, cell-based, Canis lupus familiaris; conditions: dog, MDCK-MDR1
Method in brief: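 MDR1-MDCK monolayers; permeability measured in both A-to-B and B-to-A directions, in triplicate. Efflux ratio taken as B:A over A:B permeation.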

[4] = Inhibition of BzATP-induced IL-1beta in rat primary microglia cells primed with LPS measured after repeated BzATP treatment by microplate reader; format: functional, tissue-based
Method in brief: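 Cortical microglia from rat (P3 pups) or mouse were plated 1 day before assay and primed with 3 EU/mL LPS for 3.5 h. Compound was added for 30 min, then BzATP (1 mM) for 30 min at 37 °C. IL-1β was measured by MesoScale assay, normalised to BCA protein, and given as mean ± SD.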

[5] = Half life in rat at 1 mg/kg, iv and 2 mg/kg, po; format: ADME, organism-based; conditions: in vivo
Method in brief: (§1)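 Rats received 1 mg/kg iv or 2 mg/kg po. The plasma concentration–time profile was analysed by a noncompartmental model to give half-life, Cmax, Tmax and absolute oral bioavailability.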

[6] = Tmax in rat at 2 mg/kg, po; format: ADME, organism-based; conditions: in vivo; method in brief: as §1
[7] = AUC (0 to 8 hrs) in female mouse at 100 mg/kg, po after 14 days; conditions: in vivo
P2X purinoceptor 7 = target: T2, P2X purinoceptor 7 (Rattus norvegicus, UniProt Q64663); assay: Antagonist activity at rat P2X7 receptor expressed in HEK293 cells assessed as inhibition of BzATP-induced current at -60 mV by whole cell QPatch electrophysiology; format: cell-based
T2 sequence (Q64663 whole entry): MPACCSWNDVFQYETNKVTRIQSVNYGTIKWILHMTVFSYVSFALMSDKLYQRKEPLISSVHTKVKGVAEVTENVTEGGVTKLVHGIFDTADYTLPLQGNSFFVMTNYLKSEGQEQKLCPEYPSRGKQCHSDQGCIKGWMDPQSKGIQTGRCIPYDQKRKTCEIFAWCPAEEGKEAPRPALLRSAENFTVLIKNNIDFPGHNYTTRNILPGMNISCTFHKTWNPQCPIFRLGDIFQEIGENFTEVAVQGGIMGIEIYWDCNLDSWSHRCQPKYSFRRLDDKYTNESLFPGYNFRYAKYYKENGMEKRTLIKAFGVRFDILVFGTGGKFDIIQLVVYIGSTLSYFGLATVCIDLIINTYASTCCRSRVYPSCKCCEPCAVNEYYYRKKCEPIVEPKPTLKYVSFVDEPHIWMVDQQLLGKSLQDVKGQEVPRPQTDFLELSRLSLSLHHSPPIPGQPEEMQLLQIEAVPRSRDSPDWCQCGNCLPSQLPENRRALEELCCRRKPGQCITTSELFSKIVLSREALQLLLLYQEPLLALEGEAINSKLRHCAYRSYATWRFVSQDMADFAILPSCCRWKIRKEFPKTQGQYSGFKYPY
Method in brief: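 QPatch automated whole-cell recording was done on rat P2X7-HEK293 cells held at −60 mV. External solution contained 0.1 mM MgCl2 and 0.3 mM CaCl2 (pH 7.4); the CsCl/EGTA internal was pH 7.2.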

[8] = target: Voltage-dependent L-type calcium channel subunit alpha-1C (Homo sapiens, UniProt Q13936); assay: Inhibition of human Cav1.2 at 10 uM
Voltage-dependent L-type calcium channel subunit alpha-1C, sequence (Q13936 whole entry): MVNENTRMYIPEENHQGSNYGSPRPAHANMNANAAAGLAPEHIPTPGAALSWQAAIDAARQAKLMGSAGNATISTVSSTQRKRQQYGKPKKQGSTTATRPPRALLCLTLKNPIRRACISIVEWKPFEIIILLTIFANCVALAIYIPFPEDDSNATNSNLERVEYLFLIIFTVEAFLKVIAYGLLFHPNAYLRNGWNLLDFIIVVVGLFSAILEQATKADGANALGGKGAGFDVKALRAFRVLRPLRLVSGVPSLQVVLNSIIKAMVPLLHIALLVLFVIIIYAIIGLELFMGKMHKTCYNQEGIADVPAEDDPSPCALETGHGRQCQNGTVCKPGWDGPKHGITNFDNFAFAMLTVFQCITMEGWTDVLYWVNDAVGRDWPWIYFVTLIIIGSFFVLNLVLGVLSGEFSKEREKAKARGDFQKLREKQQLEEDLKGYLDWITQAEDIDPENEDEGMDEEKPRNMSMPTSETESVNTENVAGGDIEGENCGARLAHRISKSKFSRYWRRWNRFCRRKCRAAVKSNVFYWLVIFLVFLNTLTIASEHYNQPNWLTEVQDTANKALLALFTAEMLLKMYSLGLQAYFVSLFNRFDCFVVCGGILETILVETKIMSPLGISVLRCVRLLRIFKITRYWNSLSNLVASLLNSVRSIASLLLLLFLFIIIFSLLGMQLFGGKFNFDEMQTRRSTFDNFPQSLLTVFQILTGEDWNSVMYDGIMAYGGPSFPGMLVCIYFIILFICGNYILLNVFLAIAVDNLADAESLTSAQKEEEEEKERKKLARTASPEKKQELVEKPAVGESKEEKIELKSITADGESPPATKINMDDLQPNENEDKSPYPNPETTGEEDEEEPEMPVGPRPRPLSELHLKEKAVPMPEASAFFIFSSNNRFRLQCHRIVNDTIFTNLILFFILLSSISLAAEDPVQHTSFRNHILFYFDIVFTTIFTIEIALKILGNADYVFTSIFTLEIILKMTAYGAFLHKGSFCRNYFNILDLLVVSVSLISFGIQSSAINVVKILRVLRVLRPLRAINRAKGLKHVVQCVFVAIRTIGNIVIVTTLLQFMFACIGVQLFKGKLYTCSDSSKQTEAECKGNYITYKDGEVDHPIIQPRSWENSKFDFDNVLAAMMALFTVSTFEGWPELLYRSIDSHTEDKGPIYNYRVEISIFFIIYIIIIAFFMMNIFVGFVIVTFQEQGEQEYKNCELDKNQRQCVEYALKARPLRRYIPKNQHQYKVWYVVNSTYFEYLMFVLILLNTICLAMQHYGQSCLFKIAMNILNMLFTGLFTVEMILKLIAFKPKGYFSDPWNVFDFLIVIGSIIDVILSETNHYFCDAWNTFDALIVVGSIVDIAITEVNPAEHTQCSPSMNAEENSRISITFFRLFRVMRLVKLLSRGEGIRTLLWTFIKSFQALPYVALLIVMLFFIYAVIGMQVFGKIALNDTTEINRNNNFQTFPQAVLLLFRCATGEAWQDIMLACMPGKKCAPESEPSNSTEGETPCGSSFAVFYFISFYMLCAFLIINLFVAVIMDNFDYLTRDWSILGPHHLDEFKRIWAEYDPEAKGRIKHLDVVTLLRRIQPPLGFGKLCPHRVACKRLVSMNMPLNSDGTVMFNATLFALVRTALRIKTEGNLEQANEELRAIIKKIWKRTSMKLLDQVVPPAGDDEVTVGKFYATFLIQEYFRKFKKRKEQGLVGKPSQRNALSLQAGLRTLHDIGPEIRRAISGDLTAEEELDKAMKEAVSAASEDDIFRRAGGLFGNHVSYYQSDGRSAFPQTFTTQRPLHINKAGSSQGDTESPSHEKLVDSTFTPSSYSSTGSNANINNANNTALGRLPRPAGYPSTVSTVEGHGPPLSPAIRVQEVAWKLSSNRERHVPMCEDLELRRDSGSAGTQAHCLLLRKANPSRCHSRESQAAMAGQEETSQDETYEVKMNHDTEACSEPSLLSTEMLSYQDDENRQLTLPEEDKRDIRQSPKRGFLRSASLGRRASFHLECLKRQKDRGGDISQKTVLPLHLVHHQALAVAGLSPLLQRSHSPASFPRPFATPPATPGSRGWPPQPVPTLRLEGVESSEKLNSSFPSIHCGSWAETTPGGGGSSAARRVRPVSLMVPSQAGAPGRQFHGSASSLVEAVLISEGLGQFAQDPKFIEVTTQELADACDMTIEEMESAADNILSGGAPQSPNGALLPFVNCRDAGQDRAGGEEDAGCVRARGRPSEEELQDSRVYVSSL
Method in brief: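 Human Nav1.5, Cav1.2 and KCNQ1/minK channels were tested at 10 μM.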

[9] = Free plasma concentration in rat at 3 mg/kg, po after 2 hrs by ex vivo equilibrium dialysis; format: ADME, organism-based
Method in brief: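 Male Sprague–Dawley rats were dosed orally at 1–100 mg/kg, and total plasma concentration was measured at 1 and 2 h. This was multiplied by fraction unbound from ex vivo equilibrium dialysis; mean ± SEM, n = 3 animals.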

[10] = Volume of distribution at steady state in rat at 1 mg/kg, iv and 2 mg/kg, po; format: ADME, organism-based; conditions: in vivo
Method in brief: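 Plasma concentration–time profiles were obtained in rats after an iv dose of 1 mg/kg and a po dose of 2 mg/kg. Parameters were estimated by noncompartmental analysis. In vivo work used male Sprague–Dawley rats of 150−200 g unless noted otherwise.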

[11] = Metabolic stability in human hepatocytes assessed as intrinsic clearance at 1 uM measured after 2 hrs; format: ADME, cell-based, Hepatocyte; conditions: read-out: CLH (converted)
[12] = Cmax in male rat at 150 mg/kg, po after 7 days; format: ADME, organism-based; parameters: dose 150 mg/kg, time 7 day, route po; conditions: in vivo
[13] = target: Adenosine receptor A2a (Homo sapiens) (UniProt P29274); assay: Displacement of [3H]-CGS 21680 from human recombinant adenosine A2A receptor at 10 uM after 120 mins by scintillation counting analysis relative to control
Adenosine receptor A2a (Homo sapiens), sequence (P29274 whole entry): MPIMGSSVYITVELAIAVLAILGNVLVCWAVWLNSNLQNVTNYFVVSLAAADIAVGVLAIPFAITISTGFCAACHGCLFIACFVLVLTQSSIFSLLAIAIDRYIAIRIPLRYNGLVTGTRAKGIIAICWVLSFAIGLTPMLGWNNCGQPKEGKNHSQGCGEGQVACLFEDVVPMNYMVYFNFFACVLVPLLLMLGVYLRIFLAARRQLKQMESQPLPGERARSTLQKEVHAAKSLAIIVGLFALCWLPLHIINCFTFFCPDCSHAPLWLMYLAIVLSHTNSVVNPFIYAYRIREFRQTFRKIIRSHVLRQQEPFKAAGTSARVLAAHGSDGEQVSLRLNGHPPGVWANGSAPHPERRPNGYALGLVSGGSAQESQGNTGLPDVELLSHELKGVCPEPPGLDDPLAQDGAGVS

[14] = AUC (0 to 8 hr) in male rat at 150 mg/kg, po after 7 days; format: ADME, organism-based; parameters: time 7 day, dose 150 mg/kg, route po; conditions: in vivo
Method in brief: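 Oral dosing in male Sprague-Dawley rats (150−200 g, 7-day acclimation, standard housing) in a 7-day exploratory toxicology study.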

[15] = Apparent permeability across apical to basolateral side in MDCK-MDR1 cells by LC-MS/MS analysis; conditions: dog

O=C(NC[C@H](c1ccc(Cl)cc1)N1CCOCC1)c1sc(-c2ncccn2)nc1C(F)(F)F
IC50 (THP-1): 38 nM
inhibition (INH) (Cytochrome P450 2C8 [1]): Not Active
CLint scaled at 1 h, 1 µM (in vitro): 85 mL/min/kg
inhibition at 30 µM (hERG (KCNH2)): 44%
TDI (Cytochrome P450 2C8 [2]): Not Active
inhibition (INH) (Cytochrome P450 3A4): Not Active
efflux ratio [3]: 0.81
IC50 [4]: 38 nM
half-life [5]: 2.7 h
Tmax [6]: 0.58 h
AUC at 336 h [7]: 131 µM·h
IC50 (P2X purinoceptor 7): 66 nM
inhibition (INH) [8]: Not Active
Cp(f) [9]: 0.0914 µM
Vdss [10]: 0.95 L/kg
CLint scaled at 1 µM [11]: 14.2 mL/min/kg
Cmax [12]: 39.6 µM
inhibition [13]: 34%
AUC at 168 h [14]: 210 µM·h
Papp A:B [15]: 15 ×10⁻⁶ cm/s
